The IC50 is the concentration that inhibits the measured activity by half. As usually defined, the viability is a per cent measure of how many cells are alive, often set against a control. Lower therefore signals a greater loss of cells.

One data set deals with Th1 cells. Put plainly: Th1 cell IFNγ production by ELISA. It is filed as cell-based, mice. Particulars: 100μM. The procedure, abridged:
(§1)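 Balb/c T helper cells isolated by magnetic beads, cultured in RPMI with plate-bound anti-CD3 1μg/mL, anti-CD28 2μg/mL and IL-2. Th1 skewed with rIL-12 5ng/mL and anti-IL-4 10 μg/mL (IFNγ line); Th2 with rIL-4 10 ng/mL and anti-IFNγ 10 μg/mL (IL-4 line). Day-7 cells at 1 × 10^6 cells/mL restimulated with plate-bound anti-CD3 (1μg/mL) for 24 h with compound or DMSO. Supernatant cytokine measured by ELISA; at least three experiments.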
In general terms: An ELISA detects its analyte on a solid surface through an enzyme-linked reagent.

Another data set relates to PRMT1/NIP45 interaction. Briefly: HA-PRMT1/FLAG-NIP45 coimmunoprecipitation in 293T cells. The class given is cell-based. The settings on record: 293T cells transfected with HA-PRMT1 and FLAG-NIP45; 100μM (Adox 20μM). The method, boiled down: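 293T cells were co-transfected (Fugene HD) with HA-PRMT1 and FLAG-NIP45 vectors, then treated with DMSO, test compound (100μM) or Adox (20μM). Lysates in 100 mM NaCl, 50 mM TRIS pH 7.5, 0.1% TX-100 buffer were immunoprecipitated with anti-HA agarose and blotted for FLAG, then reprobed for HA. FLAG/HA association was quantified versus DMSO; three experiments.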

The next data set addresses PRMT5 (Homo sapiens, UniProt O14744). The class given is biochemical. The settings on record: PRMT5 immunoprecipitated from 293T cells, MBP as substrate. The method, boiled down: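 PRMT5, or an isotype-control IP, was immunoprecipitated from 293 cell extracts and used in in vitro methylation reactions with MBP substrate at the indicated test compound concentrations. Reaction inputs were checked by immunoblotting with PRMT5 antisera. Representative of at least three independent experiments.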

The target of data set [1] is T1, recombinant human GST-PRMT4 (Homo sapiens, UniProt Q86X55).
T1 sequence (Q86X55 1-608): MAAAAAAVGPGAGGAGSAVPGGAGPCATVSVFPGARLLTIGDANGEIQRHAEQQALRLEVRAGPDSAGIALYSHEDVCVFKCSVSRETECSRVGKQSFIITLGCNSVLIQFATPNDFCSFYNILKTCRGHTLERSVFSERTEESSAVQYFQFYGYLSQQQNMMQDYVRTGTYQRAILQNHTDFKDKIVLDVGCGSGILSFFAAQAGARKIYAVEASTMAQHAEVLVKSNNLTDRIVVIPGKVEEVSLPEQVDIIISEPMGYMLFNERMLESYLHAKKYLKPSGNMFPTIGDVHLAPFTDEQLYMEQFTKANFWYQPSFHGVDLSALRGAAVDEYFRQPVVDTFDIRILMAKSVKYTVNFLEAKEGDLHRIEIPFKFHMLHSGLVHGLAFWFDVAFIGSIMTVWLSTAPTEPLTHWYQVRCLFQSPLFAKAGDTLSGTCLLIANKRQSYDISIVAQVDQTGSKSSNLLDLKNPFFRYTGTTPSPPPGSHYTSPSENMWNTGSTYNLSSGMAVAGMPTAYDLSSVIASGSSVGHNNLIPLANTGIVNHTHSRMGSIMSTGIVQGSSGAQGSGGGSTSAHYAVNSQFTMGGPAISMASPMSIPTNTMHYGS
Put plainly: In vitro methylation of histone 3 by recombinant GST-PRMT4. The settings on record: read-out: PRMT4 IC50; recombinant human GST-PRMT4, histone 3 as substrate. It is filed as biochemical. The procedure, abridged:
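Recombinant human GST-PRMT4 methylated recombinant histone 3 in the presence of [3H]SAM and increasing concentrations of test compound. Methylation was quantified by densitometry, and IC50 was calculated by linear regression. Representative of at least three independent experiments.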

The next data set has as its system Th2 cells. Put plainly: Th2 cell IL-4 production by ELISA. It is filed as cell-based, mice. Particulars: 100μM. The method, boiled down: as §1
Data set [2] deals with IL-4 promoter (−760 to +68) in Jurkat cells. Put plainly: IL-4 promoter luciferase reporter in Jurkat cells. It is filed as cell-based, human. Particulars: 18hrs pretreatment then 6hr PMA/Ionomycin, 100μM (Adox 20μM). The method, boiled down:
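Jurkat cells in RPMI, electroporated (280V, 975μF) with IL-4 promoter luciferase reporter (3μg) plus thymidine kinase-driven Renilla luciferase (10ng) as internal control. Compounds in DMSO, vehicle control DMSO; 18 h pretreatment, then 6 h stimulation with 50 ng/mL PMA plus ionomycin. Dual luciferase read-out, firefly normalised to Renilla. At least three independent experiments.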
For orientation: Reporter assays use an easily measured gene product as a stand-in for the process of interest.

The next data set addresses PRMT8 (Homo sapiens, UniProt Q9NR22). Put plainly: In vitro methylation of GST-GAR by recombinant GST-PRMT8. The settings on record: 30μM compound, GST-GAR substrate. It is filed as biochemical. The procedure, abridged: (§2)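 Recombinant GST-PRMT6 or GST-PRMT8 was concentrated on a micron 10 filter and reacted with GST-GAR substrate and [3H]SAM plus 30μM test compound. Reactions were quantified by densitometry. Representative of at least three independent experiments.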

In data set [3] the test system is PRMT1. Briefly: HA-PRMT1/FLAG-PRMT1 coimmunoprecipitation. Particulars: 100μM during coimmunoprecipitation. The method, boiled down:
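HA-PRMT1 and FLAG-PRMT1 were expressed in separately transfected 293T cells. Equal volumes of the two lysates were mixed and incubated with DMSO or test compound (100μM) during the anti-HA agarose immunoprecipitation. Blots were probed with anti-FLAG. As a specificity control, IPs from vector-only cells were incubated with FLAG-NIP45 lysates.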

Another data set concerns the target PRMT6 (Homo sapiens, UniProt Q96LA8). Briefly: In vitro methylation of GST-GAR by recombinant GST-PRMT6. The class given is biochemical. The settings on record: 30μM compound, GST-GAR substrate. The method, boiled down:
as §2

The subject of the next data set is recombinant hPRMT1. The settings on record: read-out: PRMT1 IC50; reported value using recombinant hPRMT1 and GST-Npl3 as substrate; cited from earlier work.
For data set [4], the system named is H3R17 methylation in 293T cells. Briefly: Cellular H3R17 methylation immunoblot in 293T cells. The class given is cell-based. The settings on record: 293T cells over treatment period (data not shown). The method, boiled down:
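293T cells grown in DMEM were treated for 24 hrs with DMSO vehicle, test compound (100μM or 300μM) or Adox (20μM). Histone extracts were immunoblotted with anti-histone 3 dimethylarginine 17 antibody. Methylation was quantified relative to vehicle-treated samples. Toxicity was followed over the treatment period. Three independent experiments.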
(Immunoblotting shows a protein as a band on a membrane.)

Data set [5] relates to T helper cells. Put plainly: Viability of T helper cells. It is filed as cell-based. Particulars: T helper cells, 100 μM.
Data set [6] in a line: Viability of T helper cells. The class given is cell-based. Particulars: Balb/c, mouse, primary T helper cells.
Data set [7] relates to T helper cells. Put plainly: T helper cell proliferation. The class given is cell-based, mice. Particulars: anti-CD3 stimulated T helper cells, MTS assay.
Data set [8] concerns the target PRMT1 (Rattus norvegicus, UniProt Q63009). Put plainly: UV crosslinking of [3H]SAM to GST-PRMT1. The class given is binding. The settings on record: 100μM inhibitor, 20μM [3H]SAM.

Each structure is given as a SMILES string.

PRMT8, sequence (Q9NR22 whole entry, species assumed): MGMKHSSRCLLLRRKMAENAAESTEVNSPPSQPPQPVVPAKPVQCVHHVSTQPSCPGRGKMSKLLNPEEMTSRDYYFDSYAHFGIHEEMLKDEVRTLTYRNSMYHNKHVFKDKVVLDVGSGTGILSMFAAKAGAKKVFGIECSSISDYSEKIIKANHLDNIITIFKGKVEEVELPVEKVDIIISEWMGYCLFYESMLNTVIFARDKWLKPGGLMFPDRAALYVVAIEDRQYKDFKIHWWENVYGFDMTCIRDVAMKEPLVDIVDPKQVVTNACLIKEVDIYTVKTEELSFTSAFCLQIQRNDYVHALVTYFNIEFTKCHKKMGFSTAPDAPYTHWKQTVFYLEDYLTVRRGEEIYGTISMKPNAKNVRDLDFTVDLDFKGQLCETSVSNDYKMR
PRMT6, sequence (Q96LA8 whole entry, species assumed): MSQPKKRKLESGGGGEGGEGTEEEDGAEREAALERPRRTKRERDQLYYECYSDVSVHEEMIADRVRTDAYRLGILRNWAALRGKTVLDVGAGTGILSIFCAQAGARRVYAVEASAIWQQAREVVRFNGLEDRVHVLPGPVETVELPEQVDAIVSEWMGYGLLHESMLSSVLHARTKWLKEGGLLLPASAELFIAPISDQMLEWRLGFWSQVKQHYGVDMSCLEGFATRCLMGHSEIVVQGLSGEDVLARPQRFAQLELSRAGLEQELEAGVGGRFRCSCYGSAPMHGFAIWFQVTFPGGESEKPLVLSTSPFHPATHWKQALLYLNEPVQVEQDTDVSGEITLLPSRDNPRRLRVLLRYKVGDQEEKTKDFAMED
PRMT1 (Rattus norvegicus, UniProt Q63009), sequence (Q63009 whole entry): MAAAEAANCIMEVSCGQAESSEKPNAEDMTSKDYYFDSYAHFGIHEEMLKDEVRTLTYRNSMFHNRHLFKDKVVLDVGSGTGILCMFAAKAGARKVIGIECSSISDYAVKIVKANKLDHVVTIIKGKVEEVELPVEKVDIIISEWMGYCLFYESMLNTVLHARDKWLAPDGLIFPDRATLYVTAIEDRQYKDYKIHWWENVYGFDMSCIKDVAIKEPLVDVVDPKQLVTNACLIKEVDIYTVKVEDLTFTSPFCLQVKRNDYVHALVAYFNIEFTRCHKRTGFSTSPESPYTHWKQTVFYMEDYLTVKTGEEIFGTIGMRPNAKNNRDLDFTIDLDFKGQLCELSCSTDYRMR
PRMT5, sequence (O14744 whole entry): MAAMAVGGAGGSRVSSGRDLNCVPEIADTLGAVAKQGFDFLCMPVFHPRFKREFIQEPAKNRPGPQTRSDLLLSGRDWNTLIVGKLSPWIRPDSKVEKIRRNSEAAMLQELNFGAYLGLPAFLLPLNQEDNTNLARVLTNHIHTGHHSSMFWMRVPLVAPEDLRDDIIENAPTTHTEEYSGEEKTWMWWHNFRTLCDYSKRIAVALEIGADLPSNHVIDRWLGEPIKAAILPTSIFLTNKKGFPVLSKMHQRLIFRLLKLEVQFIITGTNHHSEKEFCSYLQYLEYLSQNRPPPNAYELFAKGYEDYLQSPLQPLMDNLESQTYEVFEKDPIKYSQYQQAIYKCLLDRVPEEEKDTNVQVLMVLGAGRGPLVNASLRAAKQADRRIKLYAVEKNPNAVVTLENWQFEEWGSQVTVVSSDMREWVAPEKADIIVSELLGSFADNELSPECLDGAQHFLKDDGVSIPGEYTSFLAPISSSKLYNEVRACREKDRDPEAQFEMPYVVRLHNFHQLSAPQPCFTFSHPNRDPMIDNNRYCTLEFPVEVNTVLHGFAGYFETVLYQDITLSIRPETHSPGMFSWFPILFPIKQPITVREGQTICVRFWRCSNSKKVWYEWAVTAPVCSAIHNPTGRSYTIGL
PRMT5, sequence (Q9BQA1 whole entry partner): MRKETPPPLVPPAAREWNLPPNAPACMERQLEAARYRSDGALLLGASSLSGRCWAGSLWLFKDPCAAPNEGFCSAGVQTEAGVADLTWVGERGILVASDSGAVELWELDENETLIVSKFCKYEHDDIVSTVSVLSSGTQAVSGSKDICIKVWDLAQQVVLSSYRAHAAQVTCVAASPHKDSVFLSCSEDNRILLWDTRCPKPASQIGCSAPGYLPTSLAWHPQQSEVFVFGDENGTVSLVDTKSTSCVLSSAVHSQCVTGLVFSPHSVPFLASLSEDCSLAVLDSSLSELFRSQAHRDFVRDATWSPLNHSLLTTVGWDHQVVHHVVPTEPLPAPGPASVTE

Consider `O=C(Nc1ccc2c(O)cc(S(=O)(=O)O)cc2c1)Nc1ccc2c(O)cc(S(=O)(=O)O)cc2c1` [AMI-1], for which, in the data set on Th1 cells (anti-CD3 stimulated Th1 cells, ELISA), the “reduction of Th1 IFNγ production” value was “less than 40%”. The “effect on PRMT1/NIP45 association” value in the data set with PRMT1/NIP45 interaction is “interfered with the NIP45 and PRMT1 interaction”. The “inhibition of PRMT5 activity” value against PRMT5 was “ineffective”. Moreover, the half-inhibitory concentration (IC50) was 170 ± 10.7 µM in [1] and 8.8 µM in the data set on recombinant hPRMT1. Further, the “reduction of Th2 IL-4 levels” value in the data set on Th2 cells (anti-CD3 stimulated Th2 cells, ELISA) is “less than 40%”. The “effect on IL-4 promoter reporter activity” value in data set [2] is given as “decreased promoter activity”. Besides, the “inhibition of GST-GAR methylation by PRMT8” value on PRMT8 is reported as “less effective”. Further, the “effect on HA-PRMT1/FLAG-PRMT1 interaction (oligomerization)” value in the data set with PRMT1 [3] was “did not interfere with the interaction”. Also, the “inhibition of GST-GAR methylation by PRMT6” value at PRMT6 is “less effective”.
Take `Nc1ncnc2c1ncn2C(C=O)OC(C=O)CO` (centres unmarked) [Adox, adenosine dialdehyde]: in the data set with PRMT1/NIP45 interaction, the “effect on PRMT1/NIP45 association” value is reported as “reduced the association”. For the same compound, the cellular toxicity entry in [4] is “no cellular toxicity”. For the same compound, in data set [2], the “effect on IL-4 promoter reporter activity” value is recorded as “greatly diminished”.
As to `CSC[C@H]1O[C@@H](n2cnc3c(N)ncnc32)[C@H](O)[C@@H]1O` [MTA, methylthioadenosine], the “effect on IFNγ production” value in the data set with Th1 cells (Th1 cells) is “diminished”. In the data set on T helper cells [5], the “% apoptotic” value was 4.9% and the “% necrotic” value was 4.2%. The viability at 100 µM in data set [6] was determined as 90.9%. The “effect on IL-4 production” value in the data set on Th2 cells (Th2 cells) is on record as “diminished”. The “effect on T helper cell proliferation” value with T helper cells [7] is “inhibited T cell proliferation”.
Turning to `Nc1ncnc2c1ncn2[C@@H]1O[C@H](C[C@@H](N)CC[C@H](N)C(=O)O)[C@@H](O)[C@H]1O` [sinefungin], on PRMT1 [8], the “competition for SAM binding to PRMT1” value was “competitive with SAM for binding”.

The record behind these values is PMC2903848 (The FEBS journal, 2010).
